# Measurements reported in ChEMBL document CHEMBL1255475, “Mutant prevention concentrations of four carbapenems against gram-negative rods” (2010).
# Assays:
# Format in all cases: functional
# Klebsiella pneumoniae [1] = assay: Antibacterial activity against beta-lactamase-positive ESBL-positive Klebsiella pneumoniae E453 assessed as mutant prevention concentration after overnight incubation
# Summary of the method: (§1)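 Overnight growth on blood trypticase soy agar (35°C, air) was resuspended in 0.9% saline and counted on drug-free Mueller-Hinton agar. […] Colonies were retested by agar dilution to confirm mutants. MPC was the lowest concentration preventing resistant-mutant growth.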
# Klebsiella pneumoniae [2] = assay: Antibacterial activity against beta-lactamase-negative Klebsiella pneumoniae E362 assessed as mutant prevention concentration after overnight incubation
# Acinetobacter baumannii [3] = assay: Antibacterial activity against Acinetobacter baumannii A910 assessed as mutant prevention concentration after overnight incubation
# Escherichia coli [4] = assay: Antibacterial activity against beta-lactamase-positive ESBL-negative Escherichia coli E484 assessed as mutant prevention concentration after overnight incubation; summary of the method: as §1
# Klebsiella pneumoniae [5] = assay: Antibacterial activity against beta-lactamase-negative Klebsiella pneumoniae E359 assessed as mutant prevention concentration after overnight incubation
# Escherichia coli [6] = assay: Antibacterial activity against beta-lactamase-positive ESBL-positive Escherichia coli E451 assessed as mutant prevention concentration after overnight incubation; summary of the method: as §1
# Pseudomonas aeruginosa [7] = assay: Antibacterial activity against Pseudomonas aeruginosa P323 assessed as mutant prevention concentration after overnight incubation
# Pseudomonas aeruginosa [8] = assay: Antibacterial activity against Pseudomonas aeruginosa P353 assessed as mutant prevention concentration after overnight incubation
# Acinetobacter baumannii [9] = assay: Antibacterial activity against Acinetobacter baumannii A898 assessed as mutant prevention concentration after overnight incubation
# Pseudomonas aeruginosa [10] = assay: Antibacterial activity against Pseudomonas aeruginosa P320 assessed as mutant prevention concentration after overnight incubation
# Pseudomonas aeruginosa [11] = assay: Antibacterial activity against Pseudomonas aeruginosa P332 assessed as mutant prevention concentration after overnight incubation
# Pseudomonas aeruginosa [12] = assay: Antibacterial activity against Pseudomonas aeruginosa P352 assessed as mutant prevention concentration after overnight incubation
# Escherichia coli [13] = assay: Antibacterial activity against beta-lactamase-positive ESBL-positive Escherichia coli E460 assessed as mutant prevention concentration after overnight incubation; summary of the method: as §1
# Acinetobacter baumannii [14] = assay: Antibacterial activity against Acinetobacter baumannii A884 assessed as mutant prevention concentration after overnight incubation
# Escherichia coli [15] = assay: Antibacterial activity against beta-lactamase-negative Escherichia coli E424 assessed as mutant prevention concentration after overnight incubation
# Acinetobacter baumannii [16] = assay: Antibacterial activity against Acinetobacter baumannii A849 assessed as mutant prevention concentration after overnight incubation
# Klebsiella pneumoniae [17] = assay: Antibacterial activity against beta-lactamase-positive ESBL-negative Klebsiella pneumoniae E472 assessed as mutant prevention concentration after overnight incubation; summary of the method: as §1
# Klebsiella pneumoniae [18] = assay: Antibacterial activity against beta-lactamase-negative Klebsiella pneumoniae E417 assessed as mutant prevention concentration after overnight incubation
# Klebsiella pneumoniae [19] = assay: Antibacterial activity against beta-lactamase-positive ESBL-negative Klebsiella pneumoniae E474 assessed as mutant prevention concentration after overnight incubation; summary of the method: as §1
# Acinetobacter baumannii [20] = assay: Antibacterial activity against Acinetobacter baumannii A896 assessed as mutant prevention concentration after overnight incubation
# Klebsiella pneumoniae [21] = assay: Antibacterial activity against beta-lactamase-negative Klebsiella pneumoniae E357 assessed as mutant prevention concentration after overnight incubation
# Acinetobacter baumannii [22] = assay: Antibacterial activity against Acinetobacter baumannii A851 assessed as mutant prevention concentration after overnight incubation
# Pseudomonas aeruginosa [23] = assay: Antibacterial activity against Pseudomonas aeruginosa P322 assessed as mutant prevention concentration after overnight incubation
# Escherichia coli [24] = assay: Antibacterial activity against beta-lactamase-negative Escherichia coli E348 assessed as mutant prevention concentration after overnight incubation
# Acinetobacter baumannii [25] = assay: Antibacterial activity against Acinetobacter baumannii A885 assessed as mutant prevention concentration after overnight incubation
# Acinetobacter baumannii [26] = assay: Antibacterial activity against Acinetobacter baumannii A850 assessed as mutant prevention concentration after overnight incubation
# Acinetobacter baumannii [27] = assay: Antibacterial activity against Acinetobacter baumannii A929 assessed as mutant prevention concentration after overnight incubation
# Acinetobacter baumannii [28] = assay: Antibacterial activity against Acinetobacter baumannii A931 assessed as mutant prevention concentration after overnight incubation
# Pseudomonas aeruginosa [29] = assay: Antibacterial activity against Pseudomonas aeruginosa P334 assessed as mutant prevention concentration after overnight incubation
# Klebsiella pneumoniae [30] = assay: Antibacterial activity against beta-lactamase-positive ESBL-negative Klebsiella pneumoniae E511 assessed as mutant prevention concentration after overnight incubation; summary of the method: as §1
# Pseudomonas aeruginosa [31] = assay: Antibacterial activity against Pseudomonas aeruginosa P341 assessed as mutant prevention concentration after overnight incubation
# Acinetobacter baumannii [32] = assay: Antibacterial activity against Acinetobacter baumannii A908 assessed as mutant prevention concentration after overnight incubation
# Acinetobacter baumannii [33] = assay: Antibacterial activity against Acinetobacter baumannii A848 assessed as mutant prevention concentration after overnight incubation
# Pseudomonas aeruginosa [34] = assay: Antibacterial activity against Pseudomonas aeruginosa P340 assessed as mutant prevention concentration after overnight incubation
# Klebsiella pneumoniae [35] = assay: Antibacterial activity against beta-lactamase-positive ESBL-negative Klebsiella pneumoniae E473 assessed as mutant prevention concentration after overnight incubation; summary of the method: as §1
# Pseudomonas aeruginosa [36] = assay: Antibacterial activity against Pseudomonas aeruginosa P365 assessed as mutant prevention concentration after overnight incubation
# Klebsiella pneumoniae [37] = assay: Antibacterial activity against beta-lactamase-positive ESBL-positive Klebsiella pneumoniae E478 assessed as mutant prevention concentration after overnight incubation; summary of the method: as §1
# Escherichia coli [38] = assay: Antibacterial activity against beta-lactamase-positive ESBL-negative Escherichia coli E437 incubated up to 7 days by agar dilution method; settings: E437, 168 h
# Summary of the method: (§2)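 MIC by CLSI agar dilution, with quality-control strains in each run. Beta-lactamase status was set by 30 μg cefazolin Kirby-Bauer disk diffusion. ESBL status was set by cefotaxime and ceftazidime disks (30 μg) with and without clavulanic acid (10 μg).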
# Klebsiella pneumoniae [39] = assay: Antibacterial activity against beta-lactamase-positive ESBL-negative Klebsiella pneumoniae E507 incubated up to 7 days by agar dilution method; settings: E507, 168 h
# Summary of the method: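 MPC determination: overnight cultures on blood trypticase soy agar at 35°C in air were resuspended in 0.9% saline, and CFU were counted on drug-free Mueller-Hinton agar. […] Growth was retested by agar dilution to confirm mutants. MPC was the lowest concentration preventing resistant-mutant growth.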
# Klebsiella pneumoniae [40] = assay: Antibacterial activity against beta-lactamase-positive ESBL-positive Klebsiella pneumoniae E475 incubated up to 7 days by agar dilution method; settings: E475, 168 h
# Klebsiella pneumoniae [41] = assay: Antibacterial activity against beta-lactamase-positive ESBL-negative Klebsiella pneumoniae E477 incubated up to 7 days by agar dilution method; settings: E477, 168 h
# Klebsiella pneumoniae [42] = assay: Antibacterial activity against beta-lactamase-negative Klebsiella pneumoniae E418 incubated up to 7 days by agar dilution method; settings: E418, 168 h
# Klebsiella pneumoniae [43] = assay: Antibacterial activity against beta-lactamase-positive ESBL-positive Klebsiella pneumoniae E457 incubated up to 7 days by agar dilution method; settings: E457, 168 h; summary of the method: as §2
# Escherichia coli [44] = assay: Antibacterial activity against beta-lactamase-positive ESBL-positive Escherichia coli E451 incubated up to 7 days by agar dilution method; settings: E451, 168 h; summary of the method: as §2
# Escherichia coli [45] = assay: Antibacterial activity against beta-lactamase-negative Escherichia coli E347 incubated up to 7 days by agar dilution method; settings: E347, 168 h
# Escherichia coli [46] = assay: Antibacterial activity against beta-lactamase-positive ESBL-positive Escherichia coli E452 incubated up to 7 days by agar dilution method; settings: E452, 168 h; summary of the method: as §2
# Escherichia coli [47] = assay: Antibacterial activity against beta-lactamase-positive ESBL-positive Escherichia coli E446 incubated up to 7 days by agar dilution method; settings: E446, 168 h; summary of the method: as §2
structure (smiles),measurement,setting,value
C[C@@H](O)[C@H]1C(=O)N2C(C(=O)O)=C(SCCNC=N)C[C@H]12 [IMIPENEM ANHYDROUS],MPC,Klebsiella pneumoniae [1],0.5 µg/mL
same,MPC,Klebsiella pneumoniae [2],1 µg/mL
same,MPC,Acinetobacter baumannii [3],8 µg/mL
same,MPC,Escherichia coli [4],>16 µg/mL
same,MPC,Klebsiella pneumoniae [5],1 µg/mL
same,MPC,Escherichia coli [6],0.5 µg/mL
same,MPC,Pseudomonas aeruginosa [7],64 µg/mL
same,MPC,Pseudomonas aeruginosa [8],64 µg/mL
same,MPC,Acinetobacter baumannii [9],4 µg/mL
same,MPC,Pseudomonas aeruginosa [10],32 µg/mL
same,MPC,Pseudomonas aeruginosa [11],16 µg/mL
same,MPC,Pseudomonas aeruginosa [12],32 µg/mL
same,MPC,Escherichia coli [13],0.5 µg/mL
same,MPC,Acinetobacter baumannii [14],4 µg/mL
same,MPC,Escherichia coli [15],0.5 µg/mL
same,MPC,Acinetobacter baumannii [16],64 µg/mL
same,MPC,Klebsiella pneumoniae [17],32 µg/mL
same,MPC,Klebsiella pneumoniae [18],0.5 µg/mL
same,MPC,Klebsiella pneumoniae [19],16 µg/mL
same,MPC,Acinetobacter baumannii [20],1 µg/mL
same,MPC,Klebsiella pneumoniae [21],1 µg/mL
same,MPC,Acinetobacter baumannii [22],8 µg/mL
same,MPC,Pseudomonas aeruginosa [23],32 µg/mL
same,MPC,Escherichia coli [24],0.5 µg/mL
same,MPC,Acinetobacter baumannii [25],8 µg/mL
same,MPC,Acinetobacter baumannii [26],8 µg/mL
same,MPC,Acinetobacter baumannii [27],1 µg/mL
same,MPC,Acinetobacter baumannii [28],1 µg/mL
same,MPC,Pseudomonas aeruginosa [29],16 µg/mL
same,MPC,Klebsiella pneumoniae [30],64 µg/mL
same,MPC,Pseudomonas aeruginosa [31],32 µg/mL
same,MPC,Acinetobacter baumannii [32],1 µg/mL
same,MPC,Acinetobacter baumannii [33],8 µg/mL
same,MPC,Pseudomonas aeruginosa [34],2 µg/mL
same,MPC,Klebsiella pneumoniae [35],16 µg/mL
same,MPC,Pseudomonas aeruginosa [36],16 µg/mL
same,MPC,Klebsiella pneumoniae [37],16 µg/mL
C[C@@H](O)[C@H]1C(=O)N2C(C(=O)O)=C(S[C@@H]3CN[C@H](CNS(N)(=O)=O)C3)[C@H](C)[C@H]12 [DORIPENEM],MPC,Klebsiella pneumoniae [1],0.125 µg/mL
same,MIC,Escherichia coli [38],0.06 µg/mL
same,MPC,Klebsiella pneumoniae [2],0.125 µg/mL
same,MPC,Acinetobacter baumannii [3],4 µg/mL
same,MPC,Escherichia coli [4],8 µg/mL
same,MPC,Klebsiella pneumoniae [5],0.125 µg/mL
same,MIC,Klebsiella pneumoniae [39],2 µg/mL
same,MPC,Escherichia coli [6],0.06 µg/mL
same,MPC,Pseudomonas aeruginosa [7],4 µg/mL
same,MPC,Pseudomonas aeruginosa [8],2 µg/mL
same,MPC,Acinetobacter baumannii [9],4 µg/mL
same,MPC,Pseudomonas aeruginosa [10],>2 µg/mL
same,MPC,Pseudomonas aeruginosa [11],>4 µg/mL
same,MPC,Pseudomonas aeruginosa [12],2 µg/mL
same,MPC,Escherichia coli [13],0.125 µg/mL
same,MPC,Acinetobacter baumannii [14],4 µg/mL
same,MPC,Escherichia coli [15],0.06 µg/mL
same,MIC,Klebsiella pneumoniae [40],2 µg/mL
same,MPC,Acinetobacter baumannii [16],16 µg/mL
same,MPC,Klebsiella pneumoniae [17],64 µg/mL
same,MIC,Klebsiella pneumoniae [41],2 µg/mL
same,MIC,Klebsiella pneumoniae [42],0.125 µg/mL
same,MPC,Klebsiella pneumoniae [18],0.125 µg/mL
same,MPC,Klebsiella pneumoniae [19],32 µg/mL
same,MPC,Acinetobacter baumannii [20],1 µg/mL
same,MIC,Klebsiella pneumoniae [43],0.06 µg/mL
same,MPC,Klebsiella pneumoniae [21],0.125 µg/mL
same,MPC,Acinetobacter baumannii [22],16 µg/mL
same,MPC,Pseudomonas aeruginosa [23],4 µg/mL
same,MPC,Escherichia coli [24],0.06 µg/mL
same,MPC,Acinetobacter baumannii [25],8 µg/mL
same,MIC,Escherichia coli [44],0.03 µg/mL
same,MPC,Acinetobacter baumannii [26],8 µg/mL
same,MPC,Acinetobacter baumannii [27],4 µg/mL
same,MPC,Acinetobacter baumannii [28],2 µg/mL
same,MPC,Pseudomonas aeruginosa [29],>2 µg/mL
same,MIC,Escherichia coli [45],0.03 µg/mL
same,MPC,Klebsiella pneumoniae [30],>64 µg/mL
same,MPC,Pseudomonas aeruginosa [31],8 µg/mL
same,MPC,Acinetobacter baumannii [32],1 µg/mL
same,MPC,Acinetobacter baumannii [33],16 µg/mL
same,MPC,Pseudomonas aeruginosa [34],1 µg/mL
same,MPC,Klebsiella pneumoniae [35],8 µg/mL
same,MIC,Escherichia coli [46],0.03 µg/mL
same,MIC,Escherichia coli [47],0.06 µg/mL
same,MPC,Pseudomonas aeruginosa [36],8 µg/mL
same,MPC,Klebsiella pneumoniae [37],>64 µg/mL
